Laboratory results: ChEMBL document CHEMBL1133294, “Potent, selective 3-pyridylethanolamine beta3 adrenergic receptor agonists possessing a thiazole benzenesulfonamide pharmacophore” (Bioorg Med Chem Lett, 2000)

Biological target: Beta-1 adrenergic receptor (Homo sapiens, UniProt P08588)
Test: Binding affinity (measured using [125I]iodocyanopindolol) against human Beta-1 adrenergic receptor expressed in CHO cells
Assay type: cell-based
Conditions: not given
Method in brief: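 Membranes from CHO cells expressing cloned human β1 receptor; competition binding against 125I-iodocyanopindolol.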

Chain of Beta-1 adrenergic receptor (P08588 whole entry): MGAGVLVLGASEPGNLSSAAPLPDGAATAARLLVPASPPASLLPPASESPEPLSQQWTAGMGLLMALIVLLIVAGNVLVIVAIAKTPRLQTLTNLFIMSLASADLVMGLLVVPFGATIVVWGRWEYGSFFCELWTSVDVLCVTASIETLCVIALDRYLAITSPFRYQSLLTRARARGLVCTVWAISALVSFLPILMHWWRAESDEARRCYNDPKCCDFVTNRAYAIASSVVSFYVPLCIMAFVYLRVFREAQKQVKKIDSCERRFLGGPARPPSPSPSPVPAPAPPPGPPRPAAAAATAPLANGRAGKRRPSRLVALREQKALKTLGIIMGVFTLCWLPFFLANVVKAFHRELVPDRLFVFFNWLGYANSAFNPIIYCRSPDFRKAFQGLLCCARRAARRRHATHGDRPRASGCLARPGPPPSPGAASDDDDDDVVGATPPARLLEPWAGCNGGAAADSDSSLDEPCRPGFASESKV

Compound	IC50 [µM]
O=S(=O)(Nc1ccc(CCNC[C@H](O)c2cccnc2)cc1)c1ccc(-c2nc(-c3c[nH]c4ccccc34)cs2)cc1	30
CC(C)(C)c1ccc(-c2csc(-c3ccc(S(=O)(=O)Nc4ccc(CCNC[C@H](O)c5cccnc5)cc4)cc3)n2)cc1	1.6
O=S(=O)(Nc1ccc(CCNC[C@H](O)c2cccnc2)cc1)c1ccc(-c2nc(-c3ccc4ccccc4c3)cs2)cc1	13
O=S(=O)(Nc1ccc(CCNC[C@H](O)c2cccnc2)cc1)c1ccc(-c2nc(-c3cccnc3)cs2)cc1	7
O=S(=O)(Nc1ccc(CCNC[C@H](O)c2cccnc2)cc1)c1ccc(-c2nc(-c3ccc(O)cc3)cs2)cc1	1.1
O=S(=O)(Nc1ccc(CCNC[C@H](O)c2cccnc2)cc1)c1ccc(-c2nc(Cc3ccc4ccccc4c3)cs2)cc1	3.3
O=S(=O)(Nc1ccc(CCNC[C@H](O)c2cccnc2)cc1)c1ccc(-c2nc(-c3ccc4ncccc4c3)cs2)cc1	6
CCCCCCCCc1csc(Cc2ccc(S(=O)(=O)Nc3ccc(CCNC[C@H](O)c4cccnc4)cc3)cc2)n1	0.85
O=S(=O)(Nc1ccc(CCNC[C@H](O)c2cccnc2)cc1)c1ccc(-c2nc(CCCC3CCCC3)cs2)cc1	7
O=S(=O)(Nc1ccc(CCNC[C@H](O)c2cccnc2)cc1)c1ccc(-c2nc(-c3ccccn3)cs2)cc1	6.5
O=S(=O)(Nc1ccc(CCNC[C@H](O)c2cccnc2)cc1)c1ccc(-c2nc(-c3cc4ccccc4s3)cs2)cc1	100
O=S(=O)(Nc1ccc(CCNC[C@H](O)c2cccnc2)cc1)c1ccc(-c2nc(Cc3ccc(F)cc3)cs2)cc1	3

System: not listed separately
Test: Oral bioavailability in dog
Assay type: ADME, organism-based, Canis lupus familiaris
Conditions: in vivo
Method in brief: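 Beagle dogs dosed orally at 10 mg/kg (solution in 0.5% methylcellulose/0.02% sodium lauryl sulfate with 2 equiv HCl) and iv at 3 mg/kg (PEG400/ethanol/normal saline 60:20:20 v/v/v). Blood taken predose and at 5 (iv only), 15, 30 min, 1, 2, 6, 8, 24 h. Plasma drug measured by LC/MS/MS.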

Compound	bioavailability [%]
CCCCCCCCc1csc(N2CCc3cc(S(=O)(=O)Nc4ccc(CCNC[C@H](O)c5cccnc5)cc4)ccc32)n1	13

Biological target: Beta-2 adrenergic receptor (Homo sapiens, UniProt P07550)
Sequence (P07550 whole entry): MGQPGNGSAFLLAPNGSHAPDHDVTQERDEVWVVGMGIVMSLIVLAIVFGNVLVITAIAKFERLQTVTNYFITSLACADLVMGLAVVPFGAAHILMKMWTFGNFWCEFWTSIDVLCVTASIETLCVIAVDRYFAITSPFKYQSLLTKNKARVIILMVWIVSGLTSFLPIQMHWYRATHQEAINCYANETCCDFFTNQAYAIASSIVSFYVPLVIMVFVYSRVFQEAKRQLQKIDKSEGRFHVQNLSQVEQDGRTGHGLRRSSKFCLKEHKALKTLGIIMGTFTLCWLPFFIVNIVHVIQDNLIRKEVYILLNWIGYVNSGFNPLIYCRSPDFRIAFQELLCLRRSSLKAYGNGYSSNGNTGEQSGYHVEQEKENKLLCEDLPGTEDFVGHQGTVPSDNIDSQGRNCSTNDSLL
Test: Binding affinity against human Beta-2 adrenergic receptor expressed in CHO cells using [125I]iodocyanopindolol
Assay type: cell-based
Conditions: not given

Compound	IC50 [µM]
O=S(=O)(Nc1ccc(CCNC[C@H](O)c2cccnc2)cc1)c1ccc(-c2nc(-c3c[nH]c4ccccc34)cs2)cc1	50
CC(C)(C)c1ccc(-c2csc(-c3ccc(S(=O)(=O)Nc4ccc(CCNC[C@H](O)c5cccnc5)cc4)cc3)n2)cc1	2
O=S(=O)(Nc1ccc(CCNC[C@H](O)c2cccnc2)cc1)c1ccc(-c2nc(-c3ccc4ccccc4c3)cs2)cc1	6.3
O=S(=O)(Nc1ccc(CCNC[C@H](O)c2cccnc2)cc1)c1ccc(-c2nc(-c3cccnc3)cs2)cc1	3
O=S(=O)(Nc1ccc(CCNC[C@H](O)c2cccnc2)cc1)c1ccc(-c2nc(-c3ccc(O)cc3)cs2)cc1	5.7
O=S(=O)(Nc1ccc(CCNC[C@H](O)c2cccnc2)cc1)c1ccc(-c2nc(Cc3ccc4ccccc4c3)cs2)cc1	2.3
O=S(=O)(Nc1ccc(CCNC[C@H](O)c2cccnc2)cc1)c1ccc(-c2nc(-c3ccc4ncccc4c3)cs2)cc1	8
CCCCCCCCc1csc(Cc2ccc(S(=O)(=O)Nc3ccc(CCNC[C@H](O)c4cccnc4)cc3)cc2)n1	1
O=S(=O)(Nc1ccc(CCNC[C@H](O)c2cccnc2)cc1)c1ccc(-c2nc(CCCC3CCCC3)cs2)cc1	3
O=S(=O)(Nc1ccc(CCNC[C@H](O)c2cccnc2)cc1)c1ccc(-c2nc(-c3ccccn3)cs2)cc1	4
O=S(=O)(Nc1ccc(CCNC[C@H](O)c2cccnc2)cc1)c1ccc(-c2nc(-c3cc4ccccc4s3)cs2)cc1	93
O=S(=O)(Nc1ccc(CCNC[C@H](O)c2cccnc2)cc1)c1ccc(-c2nc(Cc3ccc(F)cc3)cs2)cc1	2.5

Biological target: T1, Beta-3 adrenergic receptor (Homo sapiens, UniProt P13945)
Test: Percent increase in adenylyl cyclase activation in CHO cells expressing human beta-3 adrenergic receptor
Assay type: functional, cell-based
Conditions: not given
Method in brief: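 Functional adenylyl cyclase stimulation via the β3 receptor. Activation expressed as percent of the maximal stimulation produced by isoproterenol.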
Target sequence in this assay (P13945 whole entry, looked up): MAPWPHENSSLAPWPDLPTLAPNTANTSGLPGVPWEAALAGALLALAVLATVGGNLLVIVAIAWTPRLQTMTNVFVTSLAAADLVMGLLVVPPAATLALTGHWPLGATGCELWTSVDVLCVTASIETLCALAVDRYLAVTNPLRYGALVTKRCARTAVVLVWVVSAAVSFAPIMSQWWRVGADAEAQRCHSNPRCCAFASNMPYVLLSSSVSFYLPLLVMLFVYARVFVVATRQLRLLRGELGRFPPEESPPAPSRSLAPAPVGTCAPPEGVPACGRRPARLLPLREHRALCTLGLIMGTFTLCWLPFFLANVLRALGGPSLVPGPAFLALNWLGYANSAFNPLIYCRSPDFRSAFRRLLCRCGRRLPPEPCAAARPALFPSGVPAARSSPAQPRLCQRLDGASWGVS

Compound	Max stimulation [%]
O=S(=O)(Nc1ccc(CCNC[C@H](O)c2cccnc2)cc1)c1ccc(-c2nc(-c3c[nH]c4ccccc34)cs2)cc1	100
CC(C)(C)c1ccc(-c2csc(-c3ccc(S(=O)(=O)Nc4ccc(CCNC[C@H](O)c5cccnc5)cc4)cc3)n2)cc1	100
O=S(=O)(Nc1ccc(CCNC[C@H](O)c2cccnc2)cc1)c1ccc(-c2nc(-c3ccc4ccccc4c3)cs2)cc1	100
O=S(=O)(Nc1ccc(CCNC[C@H](O)c2cccnc2)cc1)c1ccc(-c2nc(-c3cccnc3)cs2)cc1	69
O=S(=O)(Nc1ccc(CCNC[C@H](O)c2cccnc2)cc1)c1ccc(-c2nc(-c3ccc(O)cc3)cs2)cc1	58
O=S(=O)(Nc1ccc(CCNC[C@H](O)c2cccnc2)cc1)c1ccc(-c2nc(Cc3ccc4ccccc4c3)cs2)cc1	75
O=S(=O)(Nc1ccc(CCNC[C@H](O)c2cccnc2)cc1)c1ccc(-c2nc(-c3ccc4ncccc4c3)cs2)cc1	97
CCCCCCCCc1csc(Cc2ccc(S(=O)(=O)Nc3ccc(CCNC[C@H](O)c4cccnc4)cc3)cc2)n1	79
O=S(=O)(Nc1ccc(CCNC[C@H](O)c2cccnc2)cc1)c1ccc(-c2nc(CCCC3CCCC3)cs2)cc1	95
O=S(=O)(Nc1ccc(CCNC[C@H](O)c2cccnc2)cc1)c1ccc(-c2nc(-c3ccccn3)cs2)cc1	100
O=S(=O)(Nc1ccc(CCNC[C@H](O)c2cccnc2)cc1)c1ccc(-c2nc(-c3cc4ccccc4s3)cs2)cc1	94
O=S(=O)(Nc1ccc(CCNC[C@H](O)c2cccnc2)cc1)c1ccc(-c2nc(Cc3ccc(F)cc3)cs2)cc1	57

Biological target: T1, Beta-3 adrenergic receptor
Test: Stimulated increase in cAMP in CHO cells expressing human beta-3 receptor
Assay type: functional, cell-based
Conditions: not given
Target sequence in this assay (P13945 whole entry): as the sequence (P13945 whole entry, looked up) above

Compound	EC50 [µM]
O=S(=O)(Nc1ccc(CCNC[C@H](O)c2cccnc2)cc1)c1ccc(-c2nc(-c3c[nH]c4ccccc34)cs2)cc1	0.0049
CC(C)(C)c1ccc(-c2csc(-c3ccc(S(=O)(=O)Nc4ccc(CCNC[C@H](O)c5cccnc5)cc4)cc3)n2)cc1	0.0024
O=S(=O)(Nc1ccc(CCNC[C@H](O)c2cccnc2)cc1)c1ccc(-c2nc(-c3ccc4ccccc4c3)cs2)cc1	0.002
O=S(=O)(Nc1ccc(CCNC[C@H](O)c2cccnc2)cc1)c1ccc(-c2nc(-c3cccnc3)cs2)cc1	0.04
O=S(=O)(Nc1ccc(CCNC[C@H](O)c2cccnc2)cc1)c1ccc(-c2nc(-c3ccc(O)cc3)cs2)cc1	0.045
O=S(=O)(Nc1ccc(CCNC[C@H](O)c2cccnc2)cc1)c1ccc(-c2nc(Cc3ccc4ccccc4c3)cs2)cc1	0.005
O=S(=O)(Nc1ccc(CCNC[C@H](O)c2cccnc2)cc1)c1ccc(-c2nc(-c3ccc4ncccc4c3)cs2)cc1	0.0027
CCCCCCCCc1csc(Cc2ccc(S(=O)(=O)Nc3ccc(CCNC[C@H](O)c4cccnc4)cc3)cc2)n1	0.0098
O=S(=O)(Nc1ccc(CCNC[C@H](O)c2cccnc2)cc1)c1ccc(-c2nc(CCCC3CCCC3)cs2)cc1	0.026
O=S(=O)(Nc1ccc(CCNC[C@H](O)c2cccnc2)cc1)c1ccc(-c2nc(-c3ccccn3)cs2)cc1	0.022
O=S(=O)(Nc1ccc(CCNC[C@H](O)c2cccnc2)cc1)c1ccc(-c2nc(-c3cc4ccccc4s3)cs2)cc1	0.0058
O=S(=O)(Nc1ccc(CCNC[C@H](O)c2cccnc2)cc1)c1ccc(-c2nc(Cc3ccc(F)cc3)cs2)cc1	0.0062
